Laboratory results from article PMC5049450 (Journal of Clinical Pharmacology, 2015).
Where two headings read alike, the source gives them in different places.

Tests used:
[1] = cited from earlier work
[2] = patients with advanced solid tumors, cited from earlier work
[3] = healthy volunteers, cited from earlier work
[4] = rats; cited from earlier work
[5] = test system: CYP3A; conditions: phase‐1 oxidative metabolism; cited from earlier work
[6] = increased solubility at low pH; cited from earlier work
[7] = test system: plasma protein; conditions: across species; independent of drug concentration; cited from earlier work
[8] = Safety assessment; format: in vivo, human
Summary of the method: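 Noncancer Child–Pugh mild, moderate or severe hepatic impairment subjects (6 per group) and 13 healthy controls received one oral test-compound dose after an overnight fast. Safety was monitored throughout through adverse events, clinical laboratory tests, ECGs and physical examinations. Adverse events were graded by NCI-CTCAE v4.03 and relationship to drug was recorded. Safety follow-up was on day 31.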

[9] = cited from earlier work; remark: listed apart in the source
[10] = format: in vivo, human; design: AUC∞, unbound buparlisib GMR (90%CI) / Cmax, total buparlisib GMR (90%CI) / Cmax, unbound buparlisib GMR (90%CI): unit not given beside the values; conditions: for increase in Cmax compared with normal hepatic function / increase in buparlisib exposure (AUC∞) compared with normal hepatic function: total buparlisib
Summary of the method: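 After a single oral dose following an overnight fast, K3EDTA blood was drawn predose and at 0.5–336 h. Samples were centrifuged at 1500 g for 10 min at 3–5 °C and plasma stored at –70 °C. Plasma levels were measured by validated LC-MS/MS after solid-phase extraction with a stable-labelled internal standard. Parameters were derived by noncompartmental analysis and compared by ANOVA of log-transformed values, with hepatic function as the fixed effect.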

[11] = coadministration with ritonavir
[12] = moderate‐hepatic‐function group
[13] = linear regression, severe hepatic impairment relative to control group (1.6 vs 1.0), not statistically significant
[14] = linear regression, severe hepatic impairment relative to control group (29.7 g/L vs 45.2 g/L), not statistically significant
[15] = mild hepatic impairment versus normal hepatic function group, 30 mg
[16] = moderate hepatic impairment versus normal hepatic function group, 30 mg

Nc1cc(C(F)(F)F)c(-c2cc(N3CCOCC3)nc(N3CCOCC3)n2)cn1 [buparlisib]
maximum tolerated dose [1]: 100 mg/day
increases in Cmax and AUC0–24 with dose ([2]; following multiple doses): approximately dose‐proportional
time of maximum plasma concentrations postdose [2]: 1 to 4 h
apparent clearance ([3]; buparlisib with ritonavir): 3.27 L/h
elimination half‐life (T1/2) ([3]; buparlisib with ritonavir): 71.6 h
apparent clearance ([3]; buparlisib without ritonavir): 5.37 L/h
elimination half‐life (T1/2) ([3]; buparlisib without ritonavir): 53.3 h
increase in Cmax geometric mean ratio [3, 11]: 19%
increase in buparlisib exposure (AUC∞) [3, 11]: 73%
dose eliminated renally [4]: 20–30%
estimated fraction metabolized by CYP3A [5]: > 0.9
solubility [6]: soluble
plasma protein binding [7]: 79–85%
subjects with QTcF >450 milliseconds ([8]; all subjects): Eight subjects
subjects with QTcF increase of >30 milliseconds from baseline ([8]; all subjects): Six subjects
subjects with QTcF increase of >30 milliseconds from baseline ([8]; mild‐hepatic‐function group): 2
subjects reporting treatment‐related AEs ([8]; moderate hepatic impairment, grade‐1 prolonged QTcF, grade‐1 hypertension): 2 subjects
subjects with QTcF >450 milliseconds [8, 12]: 4
subjects with QTcF increase of >30 milliseconds from baseline [8, 12]: 2
subjects reporting treatment‐related AEs ([8]; normal hepatic function, grade‐1 dizziness, grade‐1 dermatitis acneiform): 2 subjects
subjects with QTcF increase of >30 milliseconds from baseline ([8]; normal‐hepatic‐function group): 2
subjects reporting treatment‐related AEs ([8]; severe hepatic impairment, grade‐2 thrombocytopenia): 1 subject
subjects with QTcF >450 milliseconds ([8]; severe‐hepatic‐function group): 4
deaths during the study ([8]; single oral 30 mg, all subjects (N = 31)): no deaths
tolerability ([8]; single oral 30‐mg dose, subjects with and without hepatic impairment): well tolerated
permeability [9]: highly permeable
AUC(0-inf) ([10]; human, plasma, po, 30 mg, AUC∞, geometric mean (CV%), single oral 30 mg, fasted, normal hepatic function (n = 13)): 6010 ng·h/mL
Cmax ([10]; human, plasma, po, 30 mg, Cmax, geometric mean (CV%), single oral 30 mg, fasted, normal hepatic function (n = 13)): 221 ng/mL
half-life ([10]; human, plasma, po, 30 mg, T1/2, geometric mean (CV%), single oral 30 mg, fasted, normal hepatic function (n = 13)): 53 h
Tmax ([10]; human, plasma, po, 30 mg, Tmax, median (range), single oral 30 mg, fasted, normal hepatic function (n = 13)): 1 h
Vd/F ([10]; human, plasma, po, 30 mg, Vz/F, geometric mean (CV%), single oral 30 mg, fasted, normal hepatic function (n = 13)): 381 L
increase in AUC∞ associated with higher (52%) INR [10, 13]: 15%
increase in Cmax associated with higher (52%) INR [10, 13]: 11%
increase in AUC∞ associated with lower (34%) baseline albumin level [10, 14]: 26%
increase in Cmax associated with lower (34%) baseline albumin level [10, 14]: 15%
AUC∞, unbound buparlisib GMR (90%CI) [10, 15]: 1.17 (0.84, 1.64)
Cmax, total buparlisib GMR (90%CI) [10, 15]: 1.26 (1.00, 1.58)
Cmax, unbound buparlisib GMR (90%CI) [10, 15]: 1.28 (0.99, 1.64)
increase in Cmax compared with normal hepatic function ([10]; mild hepatic impairment): 26%
increase in buparlisib exposure (AUC∞) compared with normal hepatic function ([10]; mild hepatic impairment): 16%
AUC∞, unbound buparlisib GMR (90%CI) [10, 16]: 1.18 (0.84, 1.65)
Cmax, total buparlisib GMR (90%CI) [10, 16]: 1.08 (0.87, 1.36)
Cmax, unbound buparlisib GMR (90%CI) [10, 16]: 1.12 (0.87, 1.44)
increase in Cmax compared with normal hepatic function ([10]; moderate hepatic impairment): 8%
increase in buparlisib exposure (AUC∞) compared with normal hepatic function ([10]; moderate hepatic impairment): 14%
Cmax, total buparlisib GMR (90%CI) ([10]; severe hepatic impairment versus normal hepatic function group, 30 mg): 1.45 (1.15, 1.81)
increase in Cmax compared with normal hepatic function ([10]; severe hepatic impairment): 45%
increase in buparlisib exposure (AUC∞) compared with normal hepatic function ([10]; severe hepatic impairment): 20%
CL/F, geometric mean (CV%) ([10]; single oral 30 mg, fasted, mild hepatic impairment, Child–Pugh A (n = 6)): 4.3 (46) L/h
CL/F, geometric mean (CV%) ([10]; single oral 30 mg, fasted, moderate hepatic impairment, Child–Pugh B (n = 6)): 4.4 (62) L/h
CL/F, geometric mean (CV%) ([10]; single oral 30 mg, fasted, normal hepatic function (n = 13)): 5.0 (37) L/h
CL/F, geometric mean (CV%) ([10]; single oral 30 mg, fasted, severe hepatic impairment, Child–Pugh C (n = 6)): 4.2 (41) L/h
secondary absorption peak, time postdose ([10]; single oral 30 mg, subjects with or without hepatic impairment): approximately 24 hours
